# The list is not random: actives were taken first. Their share in the collection is about 1.7%.
# EBV gp42 inh: blocks Epstein-Barr virus glycoprotein 42 binding; Q1HVG2; Fluorescence polarization binding assay, mP read-out; inhibition, % (tested at 21.74 µM); 220,000 compounds, 0.42% hits; AID 1085; in the data active means inhibition above about 50%
# Target sequence (Q1HVG2 whole entry, looked up): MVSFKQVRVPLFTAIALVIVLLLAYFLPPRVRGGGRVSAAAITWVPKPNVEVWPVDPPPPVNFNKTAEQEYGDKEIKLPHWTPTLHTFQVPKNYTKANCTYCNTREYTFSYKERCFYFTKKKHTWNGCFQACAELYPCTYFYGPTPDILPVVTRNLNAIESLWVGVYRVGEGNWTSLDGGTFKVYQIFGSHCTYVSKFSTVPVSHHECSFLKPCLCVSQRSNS
# ZTA counter: ZTA (EBV) inhibition in EBNA-1 counter-screen. P03206. ZTA-DNA binding, fluorescence polarization. inhibition, % at 11 µM. 320,000 compounds, 0.15% hits; in the data active means inhibition above about 33%
# Target sequence (P03206 whole entry, looked up): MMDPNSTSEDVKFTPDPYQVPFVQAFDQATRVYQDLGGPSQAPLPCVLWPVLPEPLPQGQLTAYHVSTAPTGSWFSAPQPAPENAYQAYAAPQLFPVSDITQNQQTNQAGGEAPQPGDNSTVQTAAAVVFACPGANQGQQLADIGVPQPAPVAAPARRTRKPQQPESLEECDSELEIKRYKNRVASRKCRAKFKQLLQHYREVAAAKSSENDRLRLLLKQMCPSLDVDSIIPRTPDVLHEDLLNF
# core dimer inh: HCV core protein dimerization inhibition. TR-FRET GST/Flag-core106 dimerization, 1536-well. inhibition, % at 5 µM. 300,000 compounds, 0.33% hits. AID 1899;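 active means inhibition above the mean of all tested compounds plus 3 SD, set per screening campaign, cut at about 45% in these data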
#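 test system = GST/Flag-tagged HCV core106 proteins | probe or stimulus = Eu donor and XL665 acceptor anti-tag antibodies | times = compound-protein-antibody incubation 4 h at 22.5 °C | signal = TR-FRET, excitation 340 nm, emission 617 and 671 nm | measure = percent inhibition of core106 dimerization signal | controls = wells lacking GST-core106 and wells with excess unlabelled core106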
# HCV NS3 hel inh: blocks Hepatitis C virus NS3 helicase unwinding | NS3 helicase DNA unwinding, Cy5 molecular beacon fluorescence | inhibition, % at 10.9 µM | 290,000 compounds, 0.56% hits | AID 1800;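 active means inhibition above the mean of all tested compounds plus 3 SD, set per campaign, cut at about 35% in these data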;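 further: 0% = DMSO wells and 100% = thioflavine S control wells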
#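 Assay system – hepatitis C virus NS3 helicase domain fragment enzyme · Buffer or medium – MOPS pH 6.5, MgCl2, DTT, Tween20, BSA · Reagent – Cy5/quencher beacon DNA duplex and ATP to start · Compound – single 10.9 µM dose · Timing – 1 h at 25 °C · Technique – Cy5 beacon fluorescence read at start and 1 h · Measure – % inhibition of unwinding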
# MEX-5 binding: C. elegans MEX-5 TCR-2 RNA binding activity; Q9XUB2; MEX-5/FITC-TCR2 RNA binding, fluorescence polarization; stronger effect = lower value; activity score (negative = inhibition of binding), % at 10 µM; 300,000 compounds, 0.38% hits;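 active means inhibition past about -25% in most replicates, and total fluorescence under double the plate's negative control median, limit read from the data; inconclusive means replicates evenly split on the limit, or fluorescence at least double controls; inactive means too little inhibition in most replicates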;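 further: 0% = DMSO and -100% = 5 µM competing unlabeled TCR2 RNA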
# EBNA-1 inh: blocks EBNA-1 binding to DNA. EBNA-1 DNA binding, fluorescence polarization. inhibition, % at 14.8 µM. 300,000 compounds, 0.34% hits. AID 1950; in the data active means inhibition above about 28%
# The depositor's hits bear a star; ? = inconclusive; . = not tested or not shown; + = active, no number; ! = not active in a repeat.
SMILES,EBV gp42 inh,ZTA counter,core dimer inh,HCV NS3 hel inh,MEX-5 binding,EBNA-1 inh
N=c1c(S(=O)(=O)c2ccc(Br)cc2)cc2c(=O)n3ccccc3nc2n1C1CCCCC1,.,4,14,-4,-45*,-8
Nc1ccc2nc(CN3CCOCC3)[nH]c2c1,-16,12,-2,2,-64*,3
Cc1ccc(N=Cc2c(O)n(-c3ccc4c(c3)OCO4)c(=O)c3ccccc23)cc1,-1,-8,62*,19,0,-1
CC1=C(C(=O)OCc2ccccc2)C(c2ccccc2[N+](=O)[O-])NC(=O)N1C (stereo unspecified),.,-6,-2,14,-39*,4
Clc1ccc2nc(COc3ccccc3)[nH]c2c1,.,-21,-9,6,-2,-6
CCCOc1ccc(C(=O)OCC(=O)c2c(N)n(C)c(=O)n(C)c2=O)cc1OCC,16,3,-5,1,2,-8
CCN(CC)c1ccc(NC(=O)CSc2ccsc2[N+](=O)[O-])c(C)c1,-3,6,49*,15,1,-3
O=C(N=Nc1c(O)[nH]c2ccccc12)c1cc(-c2ccc(F)cc2)n[nH]1,61*,20,4,3,0,1
CCN(CC)Cc1cc(O)c(CN(CC)CC)cc1O,-15,.,.,17,-39*,.
CCCCN(C(=O)c1cc2ccccc2o1)c1c(N)n(CC(C)C)c(=O)[nH]c1=O,-11,5,-8,9,1,11
Cc1cccc(N=Nc2c(C)c(C#N)c(O)[nH]c2=O)c1,-36,-1,-7,5,-1,-18
NCCC1CCCC(CCN)N1 (stereo unspecified),.,+,12,.,.,+
CCOC(=O)N1CCN(Cc2nc3cc(NC(=O)c4ccco4)ccc3n2CC)CC1,.,-6,-2,10,-2,3
Cc1ccc(NC(=O)c2cccc3cccnc23)cc1,.,-5,6,-5,2,5
COc1ccc(Cl)cc1C(=O)NC(=S)Nc1cc(-c2nc3ccccc3[nH]2)ccc1C,-9,0,47*,8,0,-4
O=C1CC2c3ccccc3C1C1C(=O)N(Cc3ccccc3)C(=O)C21 (stereo unspecified),-12,-8,-2,3,-1,2
C=CCn1c(O)c(N=Nc2ccccc2C)c2ccccc21,68*,-31,-4,7,-6,4
COCCn1c(=O)[nH]c2cc(C(=O)NCCc3ccc(OC)c(OC)c3)ccc2c1=O,50*,2,-14,-6,1,0
Oc1ccc(Nc2nc(-c3ccc4ccccc4c3)cs2)cc1,-4,-3,-1,-14,-1,-2
COc1ccccc1NC(=O)c1cc2ccc(O)cc2o/c1=N\O,-25,-10,-21,5,-3,-1
CCOC(=O)N1CCN(CC(O)COc2ccc(C)c(C)c2)CC1 (stereo unspecified),.,-7,-2,0,1,-11
O=C(c1ccccc1)c1ccc(O)cc1O,67*,4,1,18,?,11
Cc1nccn1C(c1ccccc1)c1ccccc1,.,-9,-5,.,2,-7
CCCCNC(=O)c1ccc2nc(-c3ccco3)c(-c3ccco3)nc2c1,10,3,50*,20,0,3
CN1CCC2(CC1)C1CN(C)CC=C1C(C#N)=C(N)C2(C#N)C#N (stereo unspecified),76*!,2,-10,2,?,2
SMILES,EBV gp42 inh,ZTA counter,core dimer inh,HCV NS3 hel inh,MEX-5 binding,EBNA-1 inh
O=C1c2ccccc2C(=O)N1c1cccc(-c2csc(Nc3ccc4c(c3)OCO4)n2)c1,5,-12,49*,24,.,3
O=C(Nc1cccnc1)c1sc(Nc2ccccc2)nc1-c1ccccc1,10,3,-32,-3,1,89*
COc1ccc(NS(=O)(=O)c2cc(NC(=O)/C=C/c3cccs3)ccc2N2CCOCC2)cc1,-13,-18,-2,-5,2,73*
COc1cccc(CNC(=O)C2CCCN(C(=O)c3ccc(Cl)cc3)C2)c1 (stereo unspecified),.,5,.,.,.,.
N#CC(C#N)=C1NC2(CCCCC2)Cc2ccccc21,-6,7,3,1,0,8
COc1ccccc1NC(=O)c1cc2ccccc2o/c1=N\O,-33,14,2,.,-1,42*
CC(C)OC(=O)CCCNc1ccc([N+](=O)[O-])cc1[N+](=O)[O-],7,2,4,-8,0,6
O=C(Nc1ccc(F)cc1)C1CCCN1S(=O)(=O)c1ccc(Br)cc1 (stereo unspecified),.,5,5,3,2,5
CCCNC(=O)N1CCN(c2nc(C(C)C)c3c(c2C#N)CC(C)(C)OC3)CC1,-15,-4,9,2,-2,15
Cc1cc(C)n(Cc2ccc(C(=O)O)cc2)n1,-23,2,-3,-2,0,9
CCc1c(C)sc2nc3c(C(=O)N4CCOCC4)cc(C(=O)c4cc(F)ccc4O)cn3c(=O)c12,1,-26,4,-20,2,-7
O=C1c2cccc(OCC(=O)N3CCCc4ccccc43)c2CCN1Cc1cccnc1,-19,4,0,-4,1,-5
Fc1cc2[nH]c(=S)[nH]c2c(Br)c1N1CCSCC1,.,4,4,5,-2,-8
O=C(Nc1nnc(SCC(=O)N2CCOCC2)s1)C1CC(=O)N(c2ccc(F)cc2)C1 (stereo unspecified),.,2,53*,23,-3,2
C=CCc1cc(OC)ccc1OCCCCn1cncn1,.,4,-1,0,0,10
O=C(/C=C/c1ccco1)Nc1cccc(S(=O)(=O)N2CCOCC2)c1,-19,-2,6,5,0,-5
COc1ccc2nc(-n3c(O)c(C4=c5ccccc5=NC4=O)[nH]c3=S)sc2c1,115*,0,-2,24,0,22
CN(Cc1ccccc1)C(=S)NC(=O)c1ccccc1,-7,3,1,-13,0,-20
O=C1CC(=O)N2N=C(c3ccc([N+](=O)[O-])cc3)SC2=N1,-13,9,13,24,2,8
Cc1nnc(NC(=O)c2cc(-c3ccco3)nc3ccccc23)s1,.,-2,78*,.,-2,23
COc1cc(NC(=O)c2ccc3c(SCC(=O)O)c4c(nc3c2)CCCC4)cc(OC)c1OC,-10,-11,6,8,0,-2
Cc1cc(C)c2c(c1)C1C=CCC1C(c1ccc(S(=O)(=O)N3CCOCC3)cc1)N2 (stereo unspecified),-11,-10,63*,7,-1,5
CC(=O)Nc1ccc2c(c1)C(C)(C)C(C)N2C (stereo unspecified),10,60*,-8,23,-3,45*
